ChEMBL document CHEMBL1806372, “Cytotoxic ring A-modified steroid analogues derived from Grundmann's ketone” (Eur J Med Chem, 2011)
The source made the active and inactive calls. The rule behind the calls is not given here.

Tests used:
Type in all cases: functional
EKVX = assay: Growth inhibition of human EKVX cells assessed as cell growth at 10^-5 M after 48 hrs by sulforhodamine B assay; settings: read-out: Activity
Summary of the method: (§1)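 NCI 60-cell panel single high-dose screen: compound applied at 10^-5 M for 48 h, endpoint by sulforhodamine B protein-binding dye. Values reported as growth percent of treated cells relative to untreated control cells.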

NCI-H322M = assay: Growth inhibition of human NCI-H322M cells assessed as cell growth at 10^-5 M after 48 hrs by sulforhodamine B assay; settings: read-out: Activity
Summary of the method: (§2)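 NCI-60 single high-dose screen run under the NCI protocol. Cells were incubated with compound at 10^-5 M for 48 h. The end point was determined by sulforhodamine B protein staining. Results are reported as percent growth of treated cells relative to untreated control cells.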

NCI-H460 = assay: Growth inhibition of human NCI-H460 cells assessed as cell growth at 10^-5 M after 48 hrs by sulforhodamine B assay; settings: NCI-H460, 48 h, read-out: Activity; summary of the method: as §2
NCI-H522 = assay: Growth inhibition of human NCI-H522 cells assessed as cell growth at 10^-5 M after 48 hrs by sulforhodamine B assay; settings: NCI-H522, 48 h, read-out: Activity; summary of the method: as §2
HCC 2998 = assay: Growth inhibition of human HCC2998 cells assessed as cell growth at 10^-5 M after 48 hrs by sulforhodamine B assay; settings: HCC 2998, 48 h, read-out: Activity; summary of the method: as §1
HCT-15 = assay: Growth inhibition of human HCT15 cells assessed as cell growth at 10^-5 M after 48 hrs by sulforhodamine B assay; settings: HCT-15, 48 h, read-out: Activity; summary of the method: as §1
HT-29 = assay: Growth inhibition of human HT-29 cells assessed as cell growth at 10^-5 M after 48 hrs by sulforhodamine B assay; settings: HT-29, 48 h, read-out: Activity; summary of the method: as §1
SW-620 = assay: Growth inhibition of human SW620 cells assessed as cell growth at 10^-5 M after 48 hrs by sulforhodamine B assay; settings: SW-620, 48 h, read-out: Activity
Summary of the method: (§3)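 NCI 60-cell panel single-dose screen under the NCI protocol. Cells are exposed to compound at one concentration (10^-5 M) for 48 h. The end point is protein staining with sulforhodamine B. Each line is reported as percent growth of treated cells relative to untreated control cells.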

SF-268 = assay: Growth inhibition of human SF268 cells assessed as cell growth at 10^-5 M after 48 hrs by sulforhodamine B assay; settings: SF-268, 48 h, read-out: Activity; summary of the method: as §2
SNB-19 = assay: Growth inhibition of human SNB19 cells assessed as cell growth at 10^-5 M after 48 hrs by sulforhodamine B assay; settings: SNB-19, 48 h, read-out: Activity; summary of the method: as §3
Malme-3M = assay: Growth inhibition of human MALME-3M cells assessed as cell growth at 10^-5 M after 48 hrs by sulforhodamine B assay; settings: read-out: Activity; summary of the method: as §2
M14 = assay: Growth inhibition of human M14 cells assessed as cell growth at 10^-5 M after 48 hrs by sulforhodamine B assay; settings: M14, 48 h, read-out: Activity; summary of the method: as §2
SK-MEL-2 = assay: Growth inhibition of human SK-MEL-2 cells assessed as cell growth at 10^-5 M after 48 hrs by sulforhodamine B assay; settings: SK-MEL-2, 48 h, read-out: Activity; summary of the method: as §2
OVCAR-3 = assay: Growth inhibition of human OVCAR3 cells assessed as cell growth at 10^-5 M after 48 hrs by sulforhodamine B assay; settings: OVCAR-3, 48 h, read-out: Activity; summary of the method: as §2
OVCAR-4 = assay: Growth inhibition of human OVCAR4 cells assessed as cell growth at 10^-5 M after 48 hrs by sulforhodamine B assay; settings: OVCAR-4, 48 h, read-out: Activity; summary of the method: as §2
OVCAR-5 = assay: Growth inhibition of human OVCAR5 cells assessed as cell growth at 10^-5 M after 48 hrs by sulforhodamine B assay; settings: OVCAR-5, 48 h, read-out: Activity; summary of the method: as §2
OVCAR-8 = assay: Growth inhibition of human OVCAR8 cells assessed as cell growth at 10^-5 M after 48 hrs by sulforhodamine B assay; settings: OVCAR-8, 48 h, read-out: Activity; summary of the method: as §2
SK-OV-3 = assay: Growth inhibition of human SKOV3 cells assessed as cell growth at 10^-5 M after 48 hrs by sulforhodamine B assay; settings: SK-OV-3, 48 h, read-out: Activity; summary of the method: as §3
786-0 = assay: Growth inhibition of human 786-0 cells assessed as cell growth at 10^-5 M after 48 hrs by sulforhodamine B assay; settings: 786-0, 48 h, read-out: Activity; summary of the method: as §1
A498 = assay: Growth inhibition of human A498 cells assessed as cell growth at 10^-5 M after 48 hrs by sulforhodamine B assay; settings: A498, 48 h, read-out: Activity; summary of the method: as §1
CAKI-1 = assay: Growth inhibition of human Caki1 cells assessed as cell growth at 10^-5 M after 48 hrs by sulforhodamine B assay; settings: CAKI-1, 48 h, read-out: Activity; summary of the method: as §1
PC-3 = assay: Growth inhibition of human PC3 cells assessed as cell growth at 10^-5 M after 48 hrs by sulforhodamine B assay; settings: PC-3, 48 h, read-out: Activity; summary of the method: as §2
DU-145 = assay: Growth inhibition of human DU145 cells assessed as cell growth at 10^-5 M after 48 hrs by sulforhodamine B assay; settings: DU-145, 48 h, read-out: Activity; summary of the method: as §1
MDA-MB-231 = assay: Growth inhibition of human MDA-MB-231 cells assessed as cell growth at 10^-5 M after 48 hrs by sulforhodamine B assay; settings: MDA-MB-231, 48 h, read-out: Activity; summary of the method: as §2
[1] = Growth inhibition of human Hs 578T cells assessed as cell growth at 10^-5 M after 48 hrs by sulforhodamine B assay; settings: read-out: Activity; summary of the method: as §1
Streptococcus entericus = assay: Antibacterial activity against Streptococcus entericus assessed as zone of inhibition at 5 uL and 32 degC after 36 hrs by disk diffusion method
Summary of the method: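 Disc diffusion on AC agar, each strain spread evenly over the medium; test compounds given as 1% (w/v) DMSO solutions. Plates covered and incubated 36 h at 32 °C, then the diameter of the zone of inhibited growth measured in mm. Tetracycline served as antibacterial reference.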

Nakaseomyces glabratus = assay: Antifungal activity against Candida glabrata assessed as zone of inhibition at 5 uL and 28 degC after 36 hrs by disk diffusion method
Summary of the method: (§4)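 Agar disc diffusion with the test compound applied as a 1% (w/v) DMSO solution. Yeasts were grown on AC agar and Aspergillus niger on potato dextrose broth agar, each strain spread evenly. Plates were covered and kept 36 h at 28 °C, and the inhibition zone diameter was read in mm. Clotrimazole served as reference.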

[2] = Antifungal activity against Hyphopichia burtonii assessed as zone of inhibition at 5 uL and 28 degC after 36 hrs by disk diffusion method; summary of the method: as §4
K562 = assay: Growth inhibition of human K562 cells assessed as cell growth at 10^-5 M after 48 hrs by sulforhodamine B assay; settings: K562, 48 h, read-out: Activity; summary of the method: as §1
MOLT-4 = assay: Growth inhibition of human MOLT4 cells assessed as cell growth at 10^-5 M after 48 hrs by sulforhodamine B assay; settings: MOLT-4, 48 h, read-out: Activity; summary of the method: as §2
SR = assay: Growth inhibition of human SR cells assessed as cell growth at 10^-5 M after 48 hrs by sulforhodamine B assay; settings: read-out: Activity; summary of the method: as §3

Row | Structure (SMILES) | growth at 10 µM (EKVX) | growth at 10 µM (NCI-H322M) | growth at 10 µM (NCI-H460) | growth at 10 µM (NCI-H522) | growth at 10 µM (HCC 2998) | growth at 10 µM (HCT-15) | growth at 10 µM (HT-29) | growth at 10 µM (SW-620) | growth at 10 µM (SF-268) | growth at 10 µM (SNB-19) | growth at 10 µM (Malme-3M) | growth at 10 µM (M14) | growth at 10 µM (SK-MEL-2) | growth at 10 µM (OVCAR-3) | growth at 10 µM (OVCAR-4) | growth at 10 µM (OVCAR-5) | growth at 10 µM (OVCAR-8) | growth at 10 µM (SK-OV-3) | growth at 10 µM (786-0) | growth at 10 µM (A498) | further results
1 | CC(C)CCC[C@@H](C)[C@H]1CC[C@H]2[C@@H]3CCN4C(=O)CCC(=O)N4[C@@H]3CC[C@]12C | 83.3% | 117% | 107% | 80.2% | 86.6% | 106% | 87.9% | 93.2% | 74.5% | 162% | 95.6% | 90.5% | 114% | 104% | 103% | 91.5% | 93.5% | 99.3% | 83.8% | 89.2% | growth at 10 µM (CAKI-1): 73.5%; growth at 10 µM (PC-3): 70.5%; growth at 10 µM (DU-145): 100%; growth at 10 µM (MDA-MB-231): 98.2%; growth at 10 µM [1]: 97%; diameter of the inhibition zone (DIZ) (Streptococcus entericus): 10 mm; diameter of the inhibition zone (DIZ) (Nakaseomyces glabratus): inactive; inhibition zone (IZ) [2]: 15 mm; growth at 10 µM (K562): 91%; growth at 10 µM (MOLT-4): 87.2%; growth at 10 µM (SR): 79.7%
2 | CC(C)CCC[C@@H](C)[C@H]1CC[C@H]2C3=CC[C@@H]4C(=O)C=CC(=O)[C@@H]4[C@@H]3CC[C@]12C | -10% | 42.6% | 2.88% | -46.1% | -75.5% | 11.3% | 7.56% | 20.4% | -61.2% | 7.34% | 17.5% | 5.05% | 41.9% | 2.72% | -9.33% | 7.74% | 0.17% | 10.5% | -5.66% | -6.21% | growth at 10 µM (CAKI-1): -56.3%; growth at 10 µM (PC-3): 9.01%; growth at 10 µM (DU-145): 26.6%; growth at 10 µM (MDA-MB-231): 28.6%; growth at 10 µM [1]: 8.12%; diameter of the inhibition zone (DIZ) (Streptococcus entericus): inactive; diameter of the inhibition zone (DIZ) (Nakaseomyces glabratus): inactive; diameter of the inhibition zone (DIZ) [2]: inactive; growth at 10 µM (K562): 9.94%; growth at 10 µM (MOLT-4): 10.4%; growth at 10 µM (SR): 13.2%
3 | CC(C)CCC[C@@H](C)[C@H]1CC[C@H]2C3=CCn4c(=O)ccc(=O)n4[C@@H]3CC[C@]12C | -82.2% | -55.3% | -89.9% | -66.1% | -100% | -63.7% | -97.5% | -91.6% | -92.3% | -100% | -98% | -87.1% | -93% | -96.5% | -32.4% | -84.3% | -39.7% | -100% | -100% | -94.8% | growth at 10 µM (CAKI-1): -91.6%; growth at 10 µM (PC-3): -85.5%; growth at 10 µM (DU-145): -93.7%; growth at 10 µM (MDA-MB-231): -89.2%; growth at 10 µM [1]: -12.2%; diameter of the inhibition zone (DIZ) (Streptococcus entericus): 7 mm; diameter of the inhibition zone (DIZ) (Nakaseomyces glabratus): 8 mm; inhibition zone (IZ) [2]: 10 mm; growth at 10 µM (K562): -40%; growth at 10 µM (MOLT-4): -23.6%; growth at 10 µM (SR): -34.6%
